# Reference: ChEMBL document CHEMBL3784931, “Synthesis and evaluation of novel angiotensin II receptor 1 antagonists as anti-hypertension drugs” (Bioorg Med Chem, 2016)
# Key:
# [1] = target: T1, Type-1 angiotensin II receptor A (Rattus norvegicus, UniProt P25095); experiment: Displacement of [125I]-Ang II from Angiotensin 2 type-1A receptor in rat vascular smooth muscle cells after 150 mins by gamma counting method
# T1 sequence (P25095 whole entry): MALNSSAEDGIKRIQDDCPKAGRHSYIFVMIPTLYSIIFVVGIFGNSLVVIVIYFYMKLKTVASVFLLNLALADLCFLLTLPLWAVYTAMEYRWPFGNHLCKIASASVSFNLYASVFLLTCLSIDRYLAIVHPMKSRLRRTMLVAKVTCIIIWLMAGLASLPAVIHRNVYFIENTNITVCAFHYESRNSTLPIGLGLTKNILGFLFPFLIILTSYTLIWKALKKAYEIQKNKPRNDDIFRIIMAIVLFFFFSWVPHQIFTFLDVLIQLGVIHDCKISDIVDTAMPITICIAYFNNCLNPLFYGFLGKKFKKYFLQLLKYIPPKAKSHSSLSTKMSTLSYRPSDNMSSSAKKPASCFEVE
# How it was run: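 Rat vascular smooth muscle cells (passages 3–6) were seeded at 10⁶ cells/well and grown at 37 °C in 5% CO₂. Nonspecific binding was taken with 1 µM Ang II. Cells were washed three times, lysed 10 min in 0.1 M NaOH, and bound radioactivity was gamma counted.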
# Rattus norvegicus [2] = experiment: Antihypertensive activity in spontaneous hypertensive rat model assessed as mean blood pressure at 10 mg/kg, po administered for 2 hrs; type: functional
# How it was run: (§1)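 Male SHRs were randomized, n = 6 per group. Compound was suspended in DMSO/oleic acid (1:4) and given by oral gavage; vehicle controls got the same volume of solvent. SBP and DBP were recorded in conscious animals by noninvasive tail-artery manometry. MBP = (SBP − DBP)/3 + DBP. Data are mean ± SEM, with p < 0.05 taken as significant.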
# Rattus norvegicus [3] = experiment: Antihypertensive activity in spontaneous hypertensive rat model assessed as mean blood pressure at 15 mg/kg, po administered for 2 hrs; type: functional; how it was run: as §1
# [4] = Tmax in Wistar rat plasma at 10 mg/kg, po after 0.5 to 72 hrs by HPLC analysis; type: ADME, organism-based
# How it was run: (§2)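 Wistar rats got an oral dose. Venous blood (0.5 mL) was taken predose and at 0.5, 1, 2, 4, 6, 8, 12, 24, 48 and 72 h, and plasma was spun 4000 × g, 4 °C, 10 min. Samples with internal standard were acetonitrile-precipitated, filtered and run on C18 reverse-phase HPLC with UV detection. Calibration used weighted regression of peak height ratio.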
# [5] = Cmax in Wistar rat plasma at 10 mg/kg, po after 0.5 to 72 hrs by HPLC analysis; type: ADME, organism-based; design: dose 10 mg/kg, route oral; how it was run: as §2
# [6] = Elimination rate constant in Wistar rat plasma at 10 mg/kg, po after 0.5 to 72 hrs by HPLC analysis; type: ADME, organism-based; how it was run: as §2
# [7] = Terminal half life in Wistar rat plasma at 10 mg/kg, po after 0.5 to 72 hrs by HPLC analysis; type: ADME, organism-based; conditions: read-out: beta t1/2 (converted); how it was run: as §2
# [8] = AUC (0 to 72 hrs) in Wistar rat plasma at 10 mg/kg, po by HPLC analysis; type: ADME, organism-based; design: dose 10 mg/kg, time < 72 hr, route oral; how it was run: as §2
# [9] = Tmax in Wistar rat heart at 10 mg/kg, po after 0.5 to 72 hrs by HPLC analysis; type: ADME, organism-based
# How it was run: (§3)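 Wistar rats were dosed orally and killed by abdominal aorta transection at 0.5, 1, 2, 4, 6, 8, 12, 24, 48 and 72 h. Organs were excised at once, minced and homogenized at 4 °C in normal saline to a 25% (w/v) homogenate. After spinning at 3000 × g, 4 °C, 10 min, supernatants were analysed by HPLC. Values are mean ± SEM, n = 5 per point.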
# [10] = Cmax in Wistar rat heart at 10 mg/kg, po after 0.5 to 72 hrs by HPLC analysis; type: ADME, organism-based; design: dose 10 mg/kg, route oral; how it was run: as §3
# [11] = Elimination rate constant in Wistar rat heart at 10 mg/kg, po after 0.5 to 72 hrs by HPLC analysis; type: ADME, organism-based; how it was run: as §3
# [12] = Terminal half life in Wistar rat heart at 10 mg/kg, po after 0.5 to 72 hrs by HPLC analysis; type: ADME, organism-based; conditions: read-out: beta t1/2 (converted); how it was run: as §3
# Heart = experiment: AUC (0 to 72 hrs) in Wistar rat heart at 10 mg/kg, po by HPLC analysis; type: ADME, organism-based; design: time < 72 hr, dose 10 mg/kg, route oral; conditions: in vivo; how it was run: as §3
# [13] = Tmax in Wistar rat liver at 10 mg/kg, po after 0.5 to 72 hrs by HPLC analysis; type: ADME, organism-based; how it was run: as §3
# [14] = Cmax in Wistar rat liver at 10 mg/kg, po after 0.5 to 72 hrs by HPLC analysis; type: ADME, organism-based; design: dose 10 mg/kg, route oral; how it was run: as §3
# [15] = Elimination rate constant in Wistar rat liver at 10 mg/kg, po after 0.5 to 72 hrs by HPLC analysis; type: ADME, organism-based; how it was run: as §3
# [16] = Terminal half life in Wistar rat liver at 10 mg/kg, po after 0.5 to 72 hrs by HPLC analysis; type: ADME, organism-based; conditions: read-out: beta t1/2 (converted); how it was run: as §3
# Liver = experiment: AUC (0 to 72 hrs) in Wistar rat liver at 10 mg/kg, po by HPLC analysis; type: ADME, organism-based; design: time < 72 hr, dose 10 mg/kg, route oral; conditions: in vivo; how it was run: as §3
# [17] = Tmax in Wistar rat spleen at 10 mg/kg, po after 0.5 to 72 hrs by HPLC analysis; type: ADME, organism-based; how it was run: as §3
# [18] = Cmax in Wistar rat spleen at 10 mg/kg, po after 0.5 to 72 hrs by HPLC analysis; type: ADME, organism-based; design: dose 10 mg/kg, route oral; how it was run: as §3
# [19] = Elimination rate constant in Wistar rat spleen at 10 mg/kg, po after 0.5 to 72 hrs by HPLC analysis; type: ADME, organism-based; how it was run: as §3
# [20] = Terminal half life in Wistar rat spleen at 10 mg/kg, po after 0.5 to 72 hrs by HPLC analysis; type: ADME, organism-based; conditions: read-out: beta t1/2 (converted); how it was run: as §3
# Spleen = experiment: AUC (0 to 72 hrs) in Wistar rat spleen at 10 mg/kg, po by HPLC analysis; type: ADME, organism-based; design: time < 72 hr, dose 10 mg/kg, route oral; conditions: in vivo; how it was run: as §3
# [21] = Tmax in Wistar rat lung at 10 mg/kg, po after 0.5 to 72 hrs by HPLC analysis; type: ADME, organism-based; how it was run: as §3
# [22] = Cmax in Wistar rat lung at 10 mg/kg, po after 0.5 to 72 hrs by HPLC analysis; type: ADME, organism-based; design: dose 10 mg/kg, route oral; how it was run: as §3
# [23] = Elimination rate constant in Wistar rat lung at 10 mg/kg, po after 0.5 to 72 hrs by HPLC analysis; type: ADME, organism-based; how it was run: as §3
# [24] = Terminal half life in Wistar rat lung at 10 mg/kg, po after 0.5 to 72 hrs by HPLC analysis; type: ADME, organism-based; conditions: read-out: beta t1/2 (converted); how it was run: as §3
# Lung = experiment: AUC (0 to 72 hrs) in Wistar rat lung at 10 mg/kg, po by HPLC analysis; type: ADME, organism-based; design: dose 10 mg/kg, time < 72 hr, route oral; conditions: in vivo; how it was run: as §3
# [25] = Tmax in Wistar rat kidney at 10 mg/kg, po after 0.5 to 72 hrs by HPLC analysis; type: ADME, organism-based; how it was run: as §3
# [26] = Cmax in Wistar rat kidney at 10 mg/kg, po after 0.5 to 72 hrs by HPLC analysis; type: ADME, organism-based; design: dose 10 mg/kg, route oral; how it was run: as §3
compound,measurement,setting,value
CCCCc1nc(Cl)c(C(=O)O)n1Cc1ccc(-c2ccccc2-c2noc(=O)[nH]2)cc1,IC50,[1],3.16 nM
same,Ki,[1],2.29 nM
same,Activity,Rattus norvegicus [2],41 mmHg
same,Activity,Rattus norvegicus [3],62 mmHg
same,Tmax,[4],2 h
same,Cmax,[5],10.3 ng/mL
same,k el,[6],1.11e-05 s⁻¹
same,half-life,[7],18.2 h
same,AUC(0-t) at 72 h,[8],296 ng·h/mL
same,Tmax,[9],0.5 h
same,Cmax,[10],8.87 ng/g
same,k el,[11],2.11e-05 s⁻¹
same,half-life,[12],9.13 h
same,AUC,Heart,200.41 ng·h/g
same,Tmax,[13],0.5 h
same,Cmax,[14],9.56 ng/g
same,k el,[15],1.94e-05 s⁻¹
same,half-life,[16],10.7 h
same,AUC,Liver,260.05 ng·h/g
same,Tmax,[17],4 h
same,Cmax,[18],8.84 ng/g
same,k el,[19],2.19e-05 s⁻¹
same,half-life,[20],8.74 h
same,AUC,Spleen,275.21 ng·h/g
same,Tmax,[21],1 h
same,Cmax,[22],9.16 ng/g
same,k el,[23],1.64e-05 s⁻¹
same,half-life,[24],12.4 h
same,AUC,Lung,213.96 ng·h/g
same,Tmax,[25],0.5 h
same,Cmax,[26],10.5 ng/g
